Two compounds from ChEMBL document CHEMBL4002591 (J Med Chem, 2017) can be followed below.

In data set [1] the target is T1, Poly [ADP-ribose] polymerase tankyrase-1 (Homo sapiens, UniProt O95271).
T1 sequence (O95271 whole entry): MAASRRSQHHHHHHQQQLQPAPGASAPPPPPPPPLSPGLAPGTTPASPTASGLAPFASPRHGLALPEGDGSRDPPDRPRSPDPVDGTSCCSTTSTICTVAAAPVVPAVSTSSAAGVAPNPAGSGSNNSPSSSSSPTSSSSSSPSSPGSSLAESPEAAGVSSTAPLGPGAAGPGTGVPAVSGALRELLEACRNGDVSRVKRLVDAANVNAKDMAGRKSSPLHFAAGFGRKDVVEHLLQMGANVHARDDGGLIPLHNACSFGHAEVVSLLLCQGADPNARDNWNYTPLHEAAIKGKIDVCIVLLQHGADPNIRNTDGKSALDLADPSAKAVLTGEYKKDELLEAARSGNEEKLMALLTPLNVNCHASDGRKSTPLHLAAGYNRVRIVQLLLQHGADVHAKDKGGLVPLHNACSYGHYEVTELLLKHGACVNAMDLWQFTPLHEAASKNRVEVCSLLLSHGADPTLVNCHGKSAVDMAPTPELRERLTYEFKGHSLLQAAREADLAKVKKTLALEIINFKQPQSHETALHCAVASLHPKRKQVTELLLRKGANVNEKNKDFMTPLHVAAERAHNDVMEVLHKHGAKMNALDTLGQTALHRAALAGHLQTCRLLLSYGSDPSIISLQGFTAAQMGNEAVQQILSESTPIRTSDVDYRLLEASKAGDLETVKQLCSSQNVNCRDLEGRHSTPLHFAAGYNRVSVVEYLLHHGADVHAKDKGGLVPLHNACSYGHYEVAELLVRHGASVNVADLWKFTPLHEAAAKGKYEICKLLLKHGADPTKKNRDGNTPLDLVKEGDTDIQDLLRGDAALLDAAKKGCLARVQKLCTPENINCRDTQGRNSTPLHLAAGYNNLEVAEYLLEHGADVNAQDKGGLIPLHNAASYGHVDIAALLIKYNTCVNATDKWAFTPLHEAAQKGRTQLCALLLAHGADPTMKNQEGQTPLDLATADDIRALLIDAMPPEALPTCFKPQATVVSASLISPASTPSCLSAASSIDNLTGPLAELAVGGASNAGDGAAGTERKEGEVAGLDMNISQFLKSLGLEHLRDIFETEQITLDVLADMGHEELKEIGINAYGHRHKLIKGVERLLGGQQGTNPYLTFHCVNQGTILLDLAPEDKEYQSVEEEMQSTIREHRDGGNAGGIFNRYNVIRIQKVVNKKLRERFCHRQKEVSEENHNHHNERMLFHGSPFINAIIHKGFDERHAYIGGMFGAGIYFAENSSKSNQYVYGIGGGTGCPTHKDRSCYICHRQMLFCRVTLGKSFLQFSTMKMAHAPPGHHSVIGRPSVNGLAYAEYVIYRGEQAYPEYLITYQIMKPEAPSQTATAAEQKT
Put plainly: Inhibition of recombinant human N-terminal GST-tagged TNKS1 (1001 to 1327 residues) expressed in baculovirus infected sf9 cells using TACS-Sapphire as substrate measured after 30 mins by colorimetric assay.

The subject of another data set is 3T3-L1. Briefly: Effect on glucose uptake in mouse 3T3L1 cells at 1 uM using 2-deoxy-D-[2,6-3H]glucose as substrate pretreated for 1 hr followed substrate addition measured after 5 mins by scintillation counter. Format: ADME, cell-based. The settings on record: 3t3-l1, 5 min. The procedure, abridged:
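3T3-L1 fibroblasts were grown in DMEM and differentiated to adipocytes with insulin, dexamethasone and isobutylmethylxanthine, then used 10-12 d later. Cells were serum-starved 2 h at 37°C and given compound for 1 h. After KRH washes (pH 7.4), cells were held 30 min with compound, with or without 100 nM insulin. 2-Deoxy-D-[2,6-³H]glucose was added for 5 min.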

Data set [2] in a line: Inhibition of tankyrase (unknown origin) expressed in TCF/LEF-HEK293 cells assessed as inhibition of Wnt/beta-catenin signaling pathway in Wnt3a conditioned medium measured after 20 hrs by luciferase reporter gene assay. Format: cell-based. The settings on record: Homo sapiens. Background: In a reporter assay the amount or activity of a reporter protein is the signal.
Another data set deals with DLD-1. Briefly: Anti-proliferative activity against human DLD1 cells assessed as inhibition of colony formation at 1 uM measured after 18 days under normal serum condition by trypan blue staining based light microscopic analysis. It is filed as functional, cell-based. The procedure, abridged:
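DLD-1 colony-forming assay under normal serum: 1000 cells/well, with 1.0 µM or 100 nM compound, or a 1% DMSO (v/v) vehicle control. Colonies were counted, n = 3.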

Data set [3] concerns the target Protein mono-ADP-ribosyltransferase PARP14 (Homo sapiens, UniProt Q460N5). Briefly: Inhibition of PARP14 (unknown origin).
The target in data set [4] is T2, Protein mono-ADP-ribosyltransferase PARP10 (Homo sapiens, UniProt Q53GL7).
T2 sequence (Q53GL7 whole entry): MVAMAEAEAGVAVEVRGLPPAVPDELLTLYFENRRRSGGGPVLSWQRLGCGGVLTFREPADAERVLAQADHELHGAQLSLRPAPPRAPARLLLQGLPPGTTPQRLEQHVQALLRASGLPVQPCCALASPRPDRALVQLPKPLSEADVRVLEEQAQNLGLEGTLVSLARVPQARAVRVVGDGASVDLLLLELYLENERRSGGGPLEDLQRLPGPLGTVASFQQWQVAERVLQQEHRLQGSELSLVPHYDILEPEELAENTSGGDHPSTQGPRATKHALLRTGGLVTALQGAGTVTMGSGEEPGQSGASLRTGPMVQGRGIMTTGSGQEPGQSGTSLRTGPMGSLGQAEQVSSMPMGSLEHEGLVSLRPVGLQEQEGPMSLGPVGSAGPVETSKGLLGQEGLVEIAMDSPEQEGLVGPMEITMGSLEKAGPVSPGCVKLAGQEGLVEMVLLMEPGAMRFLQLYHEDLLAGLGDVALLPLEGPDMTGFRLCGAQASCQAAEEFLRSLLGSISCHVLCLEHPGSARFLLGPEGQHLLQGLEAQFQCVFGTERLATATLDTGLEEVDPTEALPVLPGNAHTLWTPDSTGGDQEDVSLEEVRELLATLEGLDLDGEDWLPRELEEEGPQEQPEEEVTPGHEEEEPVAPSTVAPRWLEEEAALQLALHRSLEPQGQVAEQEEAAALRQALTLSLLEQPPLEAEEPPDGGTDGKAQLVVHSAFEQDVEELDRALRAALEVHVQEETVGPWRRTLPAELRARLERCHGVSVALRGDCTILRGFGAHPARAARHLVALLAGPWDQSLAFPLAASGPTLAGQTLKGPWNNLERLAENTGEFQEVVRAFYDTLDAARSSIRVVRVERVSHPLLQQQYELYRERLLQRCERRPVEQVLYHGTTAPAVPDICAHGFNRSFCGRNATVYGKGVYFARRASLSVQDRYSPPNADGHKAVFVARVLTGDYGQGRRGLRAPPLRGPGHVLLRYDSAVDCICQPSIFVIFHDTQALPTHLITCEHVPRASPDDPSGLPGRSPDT
Briefly: Inhibition of PARP10 (unknown origin).

Calls of active or inactive are those of the source. The calls are words filed in the database; no cut-off is given here.

Sequence of Protein mono-ADP-ribosyltransferase PARP14 (Q460N5 whole entry): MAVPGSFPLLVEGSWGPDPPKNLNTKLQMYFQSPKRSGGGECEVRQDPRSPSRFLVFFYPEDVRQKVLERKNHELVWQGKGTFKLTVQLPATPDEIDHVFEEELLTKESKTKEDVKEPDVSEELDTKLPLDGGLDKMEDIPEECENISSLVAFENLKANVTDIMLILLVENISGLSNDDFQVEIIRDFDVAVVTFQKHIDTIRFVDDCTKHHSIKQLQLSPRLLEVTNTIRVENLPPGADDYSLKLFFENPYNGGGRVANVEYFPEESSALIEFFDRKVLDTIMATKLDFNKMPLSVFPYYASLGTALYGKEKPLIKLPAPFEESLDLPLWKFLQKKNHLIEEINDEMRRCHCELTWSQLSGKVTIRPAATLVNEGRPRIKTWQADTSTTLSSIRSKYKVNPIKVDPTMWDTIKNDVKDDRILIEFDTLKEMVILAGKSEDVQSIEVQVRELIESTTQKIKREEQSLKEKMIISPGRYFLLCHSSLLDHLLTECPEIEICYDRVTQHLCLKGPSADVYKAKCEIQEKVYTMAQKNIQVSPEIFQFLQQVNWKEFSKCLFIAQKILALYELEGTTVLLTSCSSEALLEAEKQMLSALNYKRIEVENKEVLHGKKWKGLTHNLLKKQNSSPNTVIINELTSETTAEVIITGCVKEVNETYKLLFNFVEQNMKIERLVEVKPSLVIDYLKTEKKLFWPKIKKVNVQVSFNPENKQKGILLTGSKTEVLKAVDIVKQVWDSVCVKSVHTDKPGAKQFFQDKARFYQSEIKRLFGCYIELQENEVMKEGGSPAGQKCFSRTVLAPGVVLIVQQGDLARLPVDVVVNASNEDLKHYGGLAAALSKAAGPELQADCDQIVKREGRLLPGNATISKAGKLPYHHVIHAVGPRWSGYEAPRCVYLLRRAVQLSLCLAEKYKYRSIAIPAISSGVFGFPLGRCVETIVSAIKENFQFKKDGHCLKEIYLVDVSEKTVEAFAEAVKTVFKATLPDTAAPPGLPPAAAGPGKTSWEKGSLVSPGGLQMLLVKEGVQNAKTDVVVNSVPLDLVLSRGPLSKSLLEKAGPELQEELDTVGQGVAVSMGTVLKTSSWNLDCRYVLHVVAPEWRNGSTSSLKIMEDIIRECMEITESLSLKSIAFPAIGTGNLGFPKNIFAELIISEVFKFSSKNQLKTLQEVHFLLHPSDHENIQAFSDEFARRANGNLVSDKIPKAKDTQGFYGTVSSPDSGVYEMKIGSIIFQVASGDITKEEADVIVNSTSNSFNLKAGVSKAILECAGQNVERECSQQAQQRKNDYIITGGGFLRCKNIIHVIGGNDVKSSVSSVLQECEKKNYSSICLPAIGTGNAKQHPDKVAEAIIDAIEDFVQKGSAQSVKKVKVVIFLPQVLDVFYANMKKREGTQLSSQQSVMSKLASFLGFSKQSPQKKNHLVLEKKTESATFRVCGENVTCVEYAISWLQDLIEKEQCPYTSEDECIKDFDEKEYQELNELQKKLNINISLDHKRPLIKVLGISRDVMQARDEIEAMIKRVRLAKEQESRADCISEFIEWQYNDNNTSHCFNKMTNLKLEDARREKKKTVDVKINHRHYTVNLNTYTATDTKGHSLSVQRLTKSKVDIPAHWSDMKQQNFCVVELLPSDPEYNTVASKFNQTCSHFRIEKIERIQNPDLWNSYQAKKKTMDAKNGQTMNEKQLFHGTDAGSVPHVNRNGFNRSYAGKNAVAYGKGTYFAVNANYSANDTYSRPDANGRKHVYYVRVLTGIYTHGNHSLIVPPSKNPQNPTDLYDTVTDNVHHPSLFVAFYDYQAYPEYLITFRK

As for `O=C(CCc1nc2ccccc2c(=O)[nH]1)Nc1ccc(C(=O)Nc2cccc3cccnc23)cc1`, the IC50 in data set [1] was 9.1 nM; in data set [2] (read-out: IC50) it was 29 nM; in data set [2] (read-out: pIC50 (converted)) it was 28.8 nM; in data set [3], above 100000 nM; in data set [4] it was above 100000 nM. For the same compound, in the data set with 3T3-L1, the Activity result is “Non-Toxic”. In addition, the inhibition result in the data set on DLD-1 was “Active”.
Regarding `Cc1cccc2c(=O)[nH]c(CCC(=O)Nc3ccc(C(=O)Nc4cccc5cccnc45)cc3)nc12`, the IC50 was 5.1 nM in data set [1]; 37 nM in data set [2] (read-out: IC50); 37.2 nM in data set [2] (read-out: pIC50 (converted)); above 100000 nM in data set [3]; above 100000 nM in data set [4]. For the same compound, the Activity entry with 3T3-L1 is listed as “Non-Toxic”. For the same compound, the inhibition result with DLD-1 was “Active”.
